Values after ≈ are worked out from the molar mass of the structure shown. One block for each compound: values may come before it.
What was measured:
[1] = system: ALS; conditions: ALS patients; ref v; cited from earlier work
[2] = PBS stability; format: physicochemical; conditions: 5 μM, 37 °C
How it was run: (§1)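 Samples were taken at 15 s, 10, 20, 40 and 60 min and precipitated with acetonitrile containing haloperidol as internal standard, then analysed by LC-MS/MS for analyte/internal standard peak-area ratio. The plasma ratio was divided by the PBS ratio at the same time point.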

[3] = Microsomal stability; format: in vitro ADME; conditions: mouse, liver microsomes
How it was run: (§2)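 Test compound at 5 μM, in duplicate, with liver microsomes (0.275 mg/mL protein) in 100 mM potassium phosphate, 3 mM MgCl2, 2 mM NADPH, pH 7.4, at 37 °C; a parallel control omits NADPH. Aliquots at 15 sec to 60 min quenched in acidified acetonitrile. Parent quantified by LC-MS/MS against haloperidol internal standard. k from 1/Y-weighted exponential fit; T1/2 = ln2/k.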

[4] = Microsomal stability; format: in vitro ADME; conditions: human, liver microsomes, pH 7.4, CL’int, 37 °C, with NADPH
How it was run: as §2

[5] = Mouse plasma stability; format: in vitro ADME
How it was run: as §1

[6] = Aqueous solubility screen in PBS; format: physicochemical; conditions: PBS with 1% DMSO
[7] = system: mutant G93A SOD1 aggregation in PC12 cells; assay: Mutant SOD1-induced cytotoxicity protection assay; format: cell-based; conditions: maximum cell viability in cytotoxicity protection assay

SMILES: Nc1nc2ccc(OC(F)(F)F)cc2s1 [Riluzole]
- prolongation of patient life [1]: two to three

- PBS Amount Remaining at 60 min [2]: 100%
- CLint scaled at 5 μM ([3]; pH 7.4, CL’int No NADPH, without NADPH): 3.67 L/h/kg
- CLint scaled at 5 μM ([3]; pH 7.4, CL’int, 5 μM, 37 °C, with NADPH): 17.5 L/h/kg
- CLint scaled at 5 μM [4]: 3.51 L/h/kg
- Recovery Plasma vs. PBS [5]: 91%
- solubility at 1 h [6]: 0.0164 mg/mL (≈ 56.7 µM)
SMILES: Cc1cc(SCc2cc(=O)[nH][nH]2)c(Cl)cc1Cl [compound 1, 5-((2,4-Dichloro-5-methylphenylthio)methyl)-1H-pyrazol-3(2H)-one]

SMILES: C[C@@H]1C[C@H]2O[C@@H]2/C=C\C=C\C(=O)Cc2c(Cl)c(O)cc(O)c2C(=O)O1 [radicicol]
- efficacy (cell viability) [7]: 85%

Reference: paper PMC3014451 (Bioorganic & medicinal chemistry, 2010)
